Results from ChEMBL document CHEMBL1158117, “Decaspirones A-E, bioactive spirodioxynaphthalenes from the freshwater aquatic fungus Decaisnella thyridioides” (2006).
Converted amounts (≈) assume the structure as drawn. The source made the active and inactive calls. The rule behind the calls is not given here.

Assays:
Type in all cases: functional
Aspergillus flavus [1] = test: Antifungal activity against Aspergillus flavus NRRL 6541 at >25 ug/mL after 48 hrs relative to control; conditions: in the assay text read “25 ug/mL” for “>25 ug/mL”
Method in brief: (§1)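 Broth microdilution in 96-well plates at 1, 3, 5, 10 and 25 µg/mL, with eight replicate wells per level. Compound in MeOH was dried in the well, redissolved in 10 µL MeOH, then 200 µL potato dextrose broth with about 8000 conidia was added (about 4 × 10^4/mL). For A. flavus, conidia came from 14-day PDA cultures at 25 °C and were filtered through cheesecloth. Plates were incubated 48 h at 25 °C and read on a plate reader every 8-16 h against MeOH-only controls. MIC is the lowest level with no growth. Nystatin was the positive control. F. verticillioides was run analogously.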

Aspergillus flavus [2] = test: Antifungal activity against Aspergillus flavus NRRL 6541 at 200 ug/disk; conditions: read-out: IZ
Method in brief: (§2)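 Agar disk diffusion at 200 µg/disk against each fungal strain, scored as the inhibition zone diameter in mm.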

Aspergillus flavus [3] = test: Antifungal activity against Aspergillus flavus NRRL 6541 after 48 hrs; conditions: NRRL 6541, 48 h; method in brief: as §1
Candida albicans = test: Antimicrobial activity against Candida albicans ATCC 14053 at 100 ug/disk; conditions: for zone of inhibition at 100 µg/disc: read-out: IZ
Fusarium verticillioides [4] = test: Antifungal activity against Fusarium verticillioides NRRL 25457 at 200 ug/disk; conditions: read-out: IZ; method in brief: as §2
Fusarium verticillioides [5] = test: Antifungal activity against Fusarium verticillioides NRRL 25457 after 48 hrs; conditions: NRRL 25457, 48 h; method in brief: as §1
Bacillus subtilis = test: Antibacterial activity against Bacillus subtilis ATCC 6051 at 50 ug/disk; conditions: read-out: IZ
Method in brief: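 Standard paper-disk agar diffusion test at 50 µg per disk; activity read as the diameter of the inhibition zone in mm.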

Staphylococcus aureus = test: Antibacterial activity against Staphylococcus aureus ATCC 29213 at 100 ug/disk; conditions: for zone of inhibition at 100 µg/disc: read-out: IZ

O=C1C=CC2(Oc3cccc4cccc(c34)O2)[C@H]2[C@H]1[C@@H](O)CC[C@H]2O [DECASPIRONE C]
Activity (Aspergillus flavus [1]): 27% | zone of inhibition at 200 µg/disc (Aspergillus flavus [2]): 15 mm | MIC (Aspergillus flavus [3]): > 25 mg/L | Activity (Candida albicans): inactive | zone of inhibition at 200 µg/disc (Fusarium verticillioides [4]): 26 mm | MIC (Fusarium verticillioides [5]): 25 mg/L (≈ 73.9 µM) | zone of inhibition at 50 µg/disc (Bacillus subtilis): 34 mm | zone of inhibition at 100 µg/disc (Staphylococcus aureus): 28 mm

CC(=O)O[C@H]1C=C[C@@H](O)[C@@H]2[C@@H]1C(=O)C=CC21Oc2cccc3cccc(c23)O1 [DECASPIRONE E]
zone of inhibition at 100 µg/disc (Candida albicans): 17 mm | zone of inhibition at 50 µg/disc (Bacillus subtilis): 30 mm | Activity (Staphylococcus aureus): inactive

CC(=O)O[C@@H]1C=C[C@H](O)[C@H]2C(=O)C=CC3(Oc4cccc5cccc(c45)O3)[C@@H]21 [DECASPIRONE D]
zone of inhibition at 100 µg/disc (Candida albicans): 13 mm | zone of inhibition at 50 µg/disc (Bacillus subtilis): 30 mm | zone of inhibition at 100 µg/disc (Staphylococcus aureus): 30 mm

O=C1C=CC2(Oc3cccc4cccc(c34)O2)[C@H]2[C@H]1[C@@H](O)C=C[C@H]2O [DECASPIRONE A]
zone of inhibition at 200 µg/disc (Aspergillus flavus [2]): 20 mm | MIC (Aspergillus flavus [3]): 10 mg/L (≈ 29.7 µM) | zone of inhibition at 100 µg/disc (Candida albicans): 30 mm | zone of inhibition at 200 µg/disc (Fusarium verticillioides [4]): 20 mm | MIC (Fusarium verticillioides [5]): 5 mg/L (≈ 14.9 µM) | zone of inhibition at 50 µg/disc (Bacillus subtilis): 39 mm | zone of inhibition at 100 µg/disc (Staphylococcus aureus): 41 mm

CC(=O)O[C@H]1C=C[C@@H](O)[C@@H]2[C@@H]1[C@@H](O)C=CC21Oc2cccc3cccc(c23)O1 [DECASPIRONE B]
Activity (Candida albicans): inactive | zone of inhibition at 50 µg/disc (Bacillus subtilis): 19 mm | Activity (Staphylococcus aureus): inactive
